One experiment has as its target MV FlAsH (Gallus gallus, UniProt Q02440, D297C/G292C/I296C/S293C/V295G). In words: Actin-activated steady-state ATPase, NADH coupled assay. The class given is biochemical, chicken. Particulars: 20 μM actin, 25°C.
Another experiment has as its target acto-MV FlAsH (Gallus gallus, UniProt Q02440, D297C/G292C/I296C/S293C/V295G). In words: Mg dependence of ADP release rate constants. The class given is binding, chicken. The conditions noted are these: read-out: KD.Mg, Eq. 14. Put shortly:
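Acto-MV FlAsH·mantdADP (final 0.25 μM MV FlAsH, 0.5 μM actin, 10 μM mantdADP) stopped-flow mixed with 1 mM ATP at 25°C. Buffer: K50TCEP, pH 7.0, with 0.5–10 mM MgCl2; free Mg calculated from stability constants. FRET read with 365 nm excitation and 515 nm long-pass emission. Biexponential rate constants vs free Mg fitted to Eq. 14 to extrapolate Mg-free and Mg-saturated values and KD.Mg.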

The conditions of experiment [1]: read-out: KD of Mg for free ADP; previously determined; cited from earlier work.

“And” between values parts separate entries of the source, which are not always exact repeats. Equal entries are not always repeated. Where two headings read alike, the source gives them in different places.

As for `O=C(O)CN(CCN(CC(=O)O)CC(=O)O)CC(=O)O` [EDTA, reference compound], the “actin-activated ATPase rate” value on MV FlAsH (K50 buffer containing 4 mM EDTA (Mg free)) is 0.06 s⁻¹.
With `[Mg+2]` [Mg, magnesium], on MV FlAsH (high free Mg (3–9 mM) versus low free Mg (0.1–0.3 mM)), the “reduction in actin-activated ATPase activity” value was 50–60% and 60%. In addition, the Kd on acto-MV FlAsH (actomyosin V strong ADP binding conformation) is 900 ± 400 µM; at acto-MV FlAsH (actomyosin V weak ADP binding conformation), 600 ± 300 µM; in experiment [1], 350 ± 300 µM.

Usually Kd stands for the equilibrium constant for the complex coming apart.

Values taken from PMC3855573 (Biochemistry, 2013).
